Compound activity as filed in PubChem.
Rows were chosen to be rich in hits. Some 2.6% of all compounds tested hit in one or more screens of this group.
SR-BI HDL uptake: mouse SR-BI HDL lipid transfer inhibition. ldlA[mSR-BI] CHO cells, DiI-HDL uptake fluorescence, 3 h. inhibition, % at 12.5 µM. hit rate 0.96% among 320,000. AID 488896;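 active = mean replicate inhibition of at least 70% and a set share of replicates each scoring 70 or more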;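 also: 0% = median of neutral control wells and 100% = median of positive control wells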
Target sequence (Q61009 whole entry, looked up): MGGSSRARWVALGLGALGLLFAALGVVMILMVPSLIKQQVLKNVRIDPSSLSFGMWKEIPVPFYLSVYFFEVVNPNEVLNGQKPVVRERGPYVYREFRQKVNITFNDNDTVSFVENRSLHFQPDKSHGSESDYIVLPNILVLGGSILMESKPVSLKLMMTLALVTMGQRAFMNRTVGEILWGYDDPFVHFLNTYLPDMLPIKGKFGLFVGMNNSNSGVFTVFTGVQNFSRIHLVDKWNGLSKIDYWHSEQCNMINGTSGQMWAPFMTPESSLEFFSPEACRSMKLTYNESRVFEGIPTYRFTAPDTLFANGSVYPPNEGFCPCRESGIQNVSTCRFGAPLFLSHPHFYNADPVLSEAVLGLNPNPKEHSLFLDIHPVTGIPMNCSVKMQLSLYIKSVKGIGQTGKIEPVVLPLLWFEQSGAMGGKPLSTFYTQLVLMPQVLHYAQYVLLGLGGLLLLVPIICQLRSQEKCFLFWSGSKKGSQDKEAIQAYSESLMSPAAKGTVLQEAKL
PvdQ inh: P. aeruginosa PvdQ acylase inhibition; purified PvdQ acylase, fluorescence plate reader; inhibition, % at 10 µM; hit rate 0.063% among 340,000; AID 488965; in the data active = inhibition above about 30%, passing the limit was not always enough;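 also: 0% = vehicle neutral wells and 100% = reference inhibitor wells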
Ecoli rRNA inh: inhibitors of bacterial rRNA selective over humanized ribosomes. GFP signal change (wild-type ribosome), % (test concentration not listed). hit rate 1.6% among 350,000. E. coli WT GFP vs humanized-ribosome RFP mutants, fluorescence, 24 h; active compounds read low; DMSO median 0, no signal -100. AID 720706;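 active = significant combined selectivity score with lowered wild-type GFP, culture density cut under 30%, mutant RFP and density less affected; inactive = any of these conditions unmet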
dFosB activator: mouse delta FosB homodimer activation | purified delta FosB, TAMRA-CDK5 oligo fluorescence polarization; percent of positive-control signal above neutral wells | hit rate 0.99% among 340,000 | P13346 | activation, % at 25 µM;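 active = mean activation above about 17%, with every replicate also reaching it, limit read from the data, passing the limit was not always enough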
SR-BI uptake up: enhances SR-BI lipid uptake from DiI-HDL; hit rate 0.096% among 320,000; AID 504775; activation, % at 12.5 µM; CHO ldlA[mSR-BI] cells, DiI-HDL uptake fluorescence, 3 h; 100 = double the neutral-control signal;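 active = mean replicate activation of at least 60% and every replicate at or above 60%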;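 also: 0% = median plate neutral-control signal and 100% = twice that signal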
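Test system: SR-BI-overexpressing, LDLR-lacking CHO cells. Measured by: DiI fluorescence, bottom read. Medium: Ham's F12 with 0.5% BSA, HEPES 25 mM, pH 7.4. Timing: 3 h uptake period with compound, 37 °C.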
Xi reactivation: X-chromosome reactivation activator; hit rate 0.055% among 360,000; activation, % at 7.58 µM; XiGFP mouse fibroblasts, % GFP-positive cells imaging, 3 d; cells co-treated with 5-aza-dC sensitizer; scaled so ellipticine positive control = 100%;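 active = mean normalized replicate activation at least 10% and every replicate at or above 10%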;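 also: 0% = median of on-plate neutral control wells and 100% = ellipticine 6 µM median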
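Material: XiGFP fibroblasts, SV40-immortalized. Buffer or medium: DMEM plus 5-aza-dC sensitizer. Compound: single concentration per compound, delivered by pin transfer. Times: 3 days compound exposure. Controls: ellipticine 6 µM.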
Numbers without * were called inactive; · = no result shown; ! = a repeat was not active.

SMILES | SR-BI HDL uptake | PvdQ inh | Ecoli rRNA inh | dFosB activator | SR-BI uptake up | Xi reactivation
O=C(CN1CCCCCCC1)N/N=C/c1ccc(F)cc1F | -32 | 7 | · | -2 | 32 | 0
Cc1ccc(S(=O)(=O)N2CCC(C(=O)Nc3cccnc3)CC2)cc1 | -8 | 0 | -6 | -2 | 8 | 0
Cc1ccc(OCC(=O)N/N=C\c2ccc(C)o2)c([N+](=O)[O-])c1 | -10 | -13 | 28 | -10 | 10 | 0
COc1ccc(NC(=O)Nc2ccc3c(c2)C(=O)N([C@@H](C)CO)C[C@@H](C)[C@@H](CN(C)Cc2ccc4c(c2)OCO4)OCCCC[C@@H](C)O3)cc1 | · | · | 3 | · | · | -1
O=C(NCC1CCCO1)c1ccc(Oc2ccc([N+](=O)[O-])cc2)cc1 (stereo unspecified) | · | -9 | 1 | -2 | · | 0
COc1ccc([N+](=O)[O-])cc1NC(=O)C(C)N(C)Cc1ccc(Br)cc1 (stereo unspecified) | 75* | -9 | 5 | -8 | -75 | 0
C[C@@H]1CN([C@@H](C)CO)S(=O)(=O)c2ccc(Br)cc2O[C@@H]1CN(C)Cc1ccc2c(c1)OCO2 | · | · | -34*! | · | · | 0
COc1ccccc1N1CCN(c2ccc(S(=O)(=O)N3CCN(C)CC3)cn2)CC1 | 15 | 4 | 4 | -1 | -15 | 0
Cc1ccc(Nc2c(-c3ccccn3)nc3cc(C)ccn23)cc1 | 19 | 6 | -58 | 21* | -19 | 0
COc1ccc(CCN(C)C/C=C/c2ccccc2)cc1OC | -7 | -12 | 3 | -9 | 7 | 0
CC1Cc2ccccc2N1S(=O)(=O)c1cccc(C(=O)N2CC(=O)Nc3ccccc32)c1 (stereo unspecified) | -14 | 5 | -37* | -4 | 14 | ·
CC(C)N(C(=O)CSc1nc2ccccc2n1-c1ccccc1)C(C)C | 25 | -13 | · | -7 | -25 | ·
Cc1ccc(C23CC4CC(CC(C(N)=O)(C4)C2)C3)cc1 | -20 | -15 | -23* | -4 | 20 | 0
O=[N+]([O-])c1cccc(/C=C2\CCC(/C=N/Nc3ccc4ccccc4n3)=C2N2CCOCC2)c1 | 88* | -8 | 8 | -3 | -88 | 0
Cc1cccc(C(=O)Nc2cccc(C(=O)Nc3cc(C)ccn3)c2)c1 | 18 | -10 | · | -13 | -18 | ·
CCNC(=O)C[C@@H]1CC[C@H]2[C@@H](COc3ccc(NC(=O)Nc4ccc(F)cc4)cc3C(=O)N2C)O1 | · | · | -2 | · | · | 0
Cc1ccc(NC(=O)Cn2nnc(C(=O)NCc3ccc4c(c3)OCO4)c2N)cc1 | 7 | 16 | 9 | -4 | -7 | 0
C[C@@H]1CN([C@H](C)CO)C(=O)c2cc(/C=C/c3ccccc3)cnc2O[C@@H]1CN(C)S(=O)(=O)c1ccccc1 | · | · | 5 | · | · | -1
O=[N+]([O-])c1ccc(-c2nc(Nc3ccc(O)cc3)c3ccccc3n2)cc1 | 91* | -11 | 3 | 2 | -91 | 0
C[C@H](O)[C@@H]1CN2CCc3c([nH]c4ccc(-c5ccc6c(c5)OCO6)cc34)[C@@H]2C[C@@H]1N(C)C(=O)NC1CCCCC1 | · | · | -52* | · | · | 1
CCOc1cc(/C=C/c2ccc3cccc([N+](=O)[O-])c3n2)ccc1O | 81* | 6 | -38 | -1 | -81 | 0
COc1cc(/C=N/N=C(N)N)ccc1OCc1ccc(Cl)cc1 | -10 | -8 | -60 | 59* | 10 | 0
COc1cc(OC)c(C(=O)Nc2ccncc2)cc1OC | 9 | 5 | 3 | 13 | -9 | 0
C/C(=N\Nc1nc(C)cc(-c2ccccc2)n1)c1ccccc1 | 41 | -11 | 6 | 0 | -41 | 0
NC(=O)c1ccc(-c2nnn(CC(=O)Nc3cccc(S(=O)(=O)N4CCCC4)c3)n2)cc1 | 26 | 10 | -2 | 110* | -26 | 0
SMILES | SR-BI HDL uptake | PvdQ inh | Ecoli rRNA inh | dFosB activator | SR-BI uptake up | Xi reactivation
Cc1cc(C)nc(SCc2ccc(C(=O)N/N=C/c3cccc(O)c3O)cc2)n1 | 93* | -9 | · | -5 | -93 | 0
O=C(COc1cc2oc(=O)c3c(c2cc1Cl)CCCC3)NCC1CCC(C(=O)O)CC1 (stereo unspecified) | -2 | -3 | -23* | -3 | 2 | 0
O=C1C(SCCO)=C(SCCO)C(=O)c2ccccc21 | 23 | -8 | -48 | -1 | -23 | 88*
O=C(Nc1nccs1)C(F)(F)C(F)(F)C(F)(F)C(=O)Nc1nccs1 | -17 | 12 | -27* | -2 | 17 | 0
OC[C@@H]1[C@@H]2c3ccccc3NC[C@@H]2N1CC1CCOCC1 | · | · | -2 | · | · | 0
CS/C(=N\S(=O)(=O)c1cccs1)Nc1cccc(Cl)c1C | -32 | -8 | -44* | -8 | 32 | 0
COc1cc(/C=C/c2sc3ccccc3[n+]2CCCS(=O)(=O)[O-])ccc1O | -18 | -3 | -31 | 241* | 18 | 0
Cc1ccc(SCC(=O)Nc2ccc(S(=O)(=O)Nc3nccs3)cc2)cc1 | -13 | -3 | -37* | -2 | 13 | 0
CN(C)/C=N/c1ncc(C(=O)c2ccc(-c3ccccc3)cc2)s1 | -5 | -13 | -18* | -3 | 5 | 0
COc1cccc(CN2CCCCN3[C@@H](CO)[C@H](c4ccc(C#Cc5cccnc5)cc4)[C@@H]3C2)c1 | · | · | -18* | · | · | 0
CO[C@@H]1CN(C)C(=O)c2cc(NC(=O)Nc3ccc(Cl)cc3)ccc2OC[C@@H](C)N(C(=O)Nc2c(C)noc2C)C[C@H]1C | · | · | -3 | · | · | 0
Cc1ccc(NC(=O)CCc2c(C)nn(-c3ccc(N4CCOCC4)nn3)c2C)cc1 | 57 | 2 | 3 | -8 | -57 | 0
C[C@H](CO)N1C[C@H](C)[C@@H](CN(C)Cc2ccc3c(c2)OCO3)Oc2cc(Br)ccc2S1(=O)=O | · | · | -14 | · | · | 0
COc1ccc(/C=N/NC(=O)c2ccc(CSc3nc(C)cc(C)n3)cc2)cc1O | 4 | 9 | · | 2 | -4 | 0
CC(=O)c1cc(OC(=O)N2CCOCC2)ccc1OC(=O)N1CCOCC1 | -19 | -10 | · | -2 | 19 | ·
Oc1ccc(Cl)cc1C1=NCCNC(C(F)(F)C(F)F)=C1 | -4 | 6 | -22* | 0 | 4 | ·
O=[N+]([O-])c1cccnc1Sc1n[nH]c(-c2ccc(Cl)cc2)n1 | -6 | -2 | 4 | 1 | 6 | 0
COc1ccc(Cl)cc1C(Nc1cccnc1)c1ccc2cccnc2c1O (stereo unspecified) | 13 | -7 | -23* | 4 | -13 | 0
COc1ccc(OC)c(Nc2cc(C)c3ccccc3n2)c1 | 40 | -21 | -12 | 0 | -40 | 0
COc1ccc2c3c(n(C)c2c1)[C@H](CO)N(C(=O)c1ccccc1)CC31CN(C(C)=O)C1 | · | · | -2 | · | · | 0
CC(=O)Oc1ccc(C(=O)Nc2ccccc2C(=O)NCC(C)C)cc1 | 74* | -1 | · | -4 | -74 | 0
O=C(c1ccccc1O)N1N=C(C(F)(F)F)CC1(O)c1ccc([N+](=O)[O-])cc1 (stereo unspecified) | 71* | -3 | -19 | -11 | -71 | 0
